Measurements gathered from unrelated publications.
Each line is one published result; the experiments were not run side by side.
Target: Fibroblast growth factor receptor 1 (FGFR1, Homo sapiens, UniProt P11362)

Compound	assay	conditions	remaining binding
CN(C)c1ncc(F)c(-c2cnn3ncccc23)n1	binding	1 µM	100%
O=C(O)c1cc(-c2ccc(C3CCNCC3)cc2)c2ccc(-c3ccc(C(F)(F)F)cc3)cc2c1	cell-free assay, competition with immobilised ligand	1 µM	100%
N[C@H]1CCN(c2nccc(-c3cnn4ncccc34)n2)C1	binding	1 µM	100%
O=C(Nc1c[nH]nc1C(=O)NC1CCNCC1)c1cc(F)cc(F)c1	binding, competition with immobilised ligand	1 µM	100%
Nc1ncc2c(n1)-c1c([nH]c3ccc(C#CC4CC4)cc13)CCCC2	binding, competition with immobilised ligand	1 µM	79%
CC1=C(C#N)[C@@H](c2ccc3[nH]nc(C)c3c2)C(C#N)=C(c2ccc(Cl)cc2)N1	cell-free assay, competition with immobilised ligand	1 µM	86.6%
O=C(c1ccc(Nc2ncc(Cl)c(-c3ccc(Cl)s3)n2)cc1)N1CCC(N2CCCC2)CC1	binding, competition with immobilised ligand	1 µM	12%
C[C@H]1CCN(c2nccc(-c3cnn4ncccc34)n2)C1	binding	1 µM	100%
CNC(=O)[C@@H]1CC[C@@H](n2c(-c3ccc4cnccc4c3)nc3ccc(C(=O)NCc4cccc(C(N)=O)c4)cc32)C1	binding, competition with immobilised ligand	1 µM	90%
F[C@@H]1CCN(c2nccc(-c3cnn4ncccc34)n2)C1	binding	1 µM	87%
FC(F)(F)Oc1cccc(-c2cnc3ccc(-c4ccncc4)nn23)c1	cell-free assay, competition with immobilised ligand	5 µM	72%
O=C1CCc2cc(Nc3cc(OC4CCOCC4)c([N+](=O)[O-])cc3Cl)ccc2N1	cell-free assay, competition with immobilised ligand	1 µM	93%
COc1ccnn2ncc(-c3ccnc(N(C)C)n3)c12	binding	1 µM	86%
COc1cnc(Nc2cccc(S(N)(=O)=O)c2)nc1N1CCN(c2ccccc2)C(=O)C1	binding, competition with immobilised ligand	1 µM	83%
CNC(=O)Nc1ccc2c(c1)CC[C@@]21OC(=O)N(CC(=O)N(Cc2ccc(F)cc2)[C@@H](C)C(F)(F)F)C1=O	cell-free assay, competition with immobilised ligand	1 µM	82%
O=C(c1ccc(Nc2nccc(-c3cc4ccccc4s3)n2)cc1)N1CCC(N2CCCC2)CC1	binding, competition with immobilised ligand	1 µM	88%
COc1cccc(CNC(=O)c2nc3scc(COCc4ccc(C(=O)O)cc4)c3c(=O)[nH]2)c1	cell-free assay, competition with immobilised ligand	1 µM	86.5%
c1cnn2ncc(-c3ccnc(N4CCC45COC5)n3)c2c1	binding	1 µM	100%
O=C(O)[C@H]1[C@H](Cn2nnc3ccccc3c2=O)CC[C@@H]1C(=O)c1ccc(OCCC2CCOCC2)cc1	cell-free assay, competition with immobilised ligand	1 µM	98%
CN(C)c1nccc(-c2cnc3ncccn23)n1	binding	1 µM	82%
CS(=O)(=O)NCC[C@H](NC(=O)c1cncc2c1cnn2-c1ccc(F)cc1)c1ccnc(S(C)(=O)=O)c1	cell-free assay, competition with immobilised ligand	1 µM	87%
O=C(NCCCN1CCOCC1)c1ccc(Nc2nccc(-c3cc4ccccc4s3)n2)cc1	binding, competition with immobilised ligand	1 µM	88%
